Assay results from publication PMC3799977 (Toxicology and applied pharmacology, 2012).
pKi: −log10 of the molar value.

Key:
mouse RORα = biological target: T1, mouse RORα (Mus musculus, UniProt P51448); assay: CHO-K1 cell-based RORα reporter gene assay; conditions: for ROR activity (RORα): data not shown; for RORα inverse agonistic activity (in words): Fig. 2A; for RIC20 (20% relative inhibitory concentration), RORα assay: inverse agonistic activity, CHO-K1 cells, 24 hr
T1 sequence (P51448 1-467 isoform P51448-2): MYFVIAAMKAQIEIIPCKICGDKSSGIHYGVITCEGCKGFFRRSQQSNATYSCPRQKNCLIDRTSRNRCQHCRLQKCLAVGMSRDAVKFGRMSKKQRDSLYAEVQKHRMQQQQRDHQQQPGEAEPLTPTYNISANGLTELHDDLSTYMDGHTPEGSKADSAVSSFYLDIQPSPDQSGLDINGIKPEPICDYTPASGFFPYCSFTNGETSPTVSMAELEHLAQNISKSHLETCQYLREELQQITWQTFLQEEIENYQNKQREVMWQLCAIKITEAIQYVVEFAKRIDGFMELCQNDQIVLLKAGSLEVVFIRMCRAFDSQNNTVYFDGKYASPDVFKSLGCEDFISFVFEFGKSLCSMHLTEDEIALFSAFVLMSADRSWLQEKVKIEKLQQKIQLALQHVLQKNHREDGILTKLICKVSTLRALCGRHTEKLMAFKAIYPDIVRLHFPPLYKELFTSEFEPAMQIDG

mouse RORγ = biological target: T2, mouse RORγ (Mus musculus, UniProt P51450); assay: CHO-K1 cell-based RORγ reporter gene assay; conditions: for ROR activity (RORγ): data not shown; for RIC20 (20% relative inhibitory concentration), RORγ assay: inverse agonistic activity, CHO-K1 cells, 24 hr
T2 sequence (P51450 1-516): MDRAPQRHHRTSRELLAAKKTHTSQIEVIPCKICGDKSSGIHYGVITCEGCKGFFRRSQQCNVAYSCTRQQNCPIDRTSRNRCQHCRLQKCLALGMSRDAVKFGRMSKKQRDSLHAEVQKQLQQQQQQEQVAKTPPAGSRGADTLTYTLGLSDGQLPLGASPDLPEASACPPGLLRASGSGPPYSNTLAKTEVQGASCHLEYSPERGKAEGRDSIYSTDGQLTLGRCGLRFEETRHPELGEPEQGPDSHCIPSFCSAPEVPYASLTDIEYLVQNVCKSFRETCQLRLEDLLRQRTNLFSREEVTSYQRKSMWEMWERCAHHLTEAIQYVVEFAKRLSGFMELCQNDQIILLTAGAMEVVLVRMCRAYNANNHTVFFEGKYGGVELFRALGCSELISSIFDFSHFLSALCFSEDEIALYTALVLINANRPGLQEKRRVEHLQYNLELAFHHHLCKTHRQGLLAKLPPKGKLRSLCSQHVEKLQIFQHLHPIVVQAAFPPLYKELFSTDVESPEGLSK

[1] = system: IL-17A mRNA expression in mouse T lymphoma EL4 cells; assay: IL-17A mRNA expression in EL4 cells; format: cell-based; conditions: 6 h; for IL-17 gene expression, dose dependence: PMA/ionomycin-stimulated EL4 cells, 1, 3, 10 or 30 μM; for IL-17 mRNA expression, real-time PCR: highest dose 30 μM
Outline: (§1)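 EL4 cells were plated at 2 × 10^6 cells/ml in RPMI-1640 with 10% FBS. Next day they were stimulated with PMA (5 ng/ml) plus ionomycin (1 μM) and given vehicle or 1, 3, 10 or 30 μM test compound at 37°C for 6 h. TRIzol RNA was reverse-transcribed and TaqMan real-time PCR run, normalized to β-actin. Results were expressed relative to stimulated vehicle (=1), mean ± SD, three experiments.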

[2] = system: IL-17A mRNA expression in EL4/shNC cells; assay: IL-17A mRNA expression in control shRNA EL4/shNC cells; format: cell-based, mouse; conditions: 10 μM, PMA/ionomycin
[3] = system: IL-17A mRNA expression in EL4/shRorac cells; assay: IL-17A mRNA expression in RORα/γ-knockdown EL4/shRorac cells; format: cell-based, mouse; conditions: 10 μM, PMA/ionomycin, RORα/γ double knockdown
Outline: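 EL4/shRorac, a stable RORα/RORγ double-knockdown clone, was made by electroporating a GFP/Neo U6 vector carrying Rora and Rorc shRNAs, then selecting in G418. EL4/shNC (nonsilencing shRNA) served as control. Cells received 10 μM test compound with or without PMA/ionomycin. IL-17 mRNA was measured by real-time RT-PCR, normalized to β-actin, and expressed relative to stimulated vehicle-treated EL4/shNC (=1). Mean ± SD, three experiments.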

RORα = conditions: read-out: Ki, binding to RORα; ref Kumar et al. (2010); cited from earlier work
[4] = system: RORα mRNA expression in EL4 cells; assay: RORα mRNA expression in PMA/ionomycin-stimulated EL4 cells; format: cell-based, mouse; conditions: 6 h
Outline: as §1

CHO-K1 cells = assay: Cytotoxicity check by β-galactosidase activity in the reporter gene assays; format: cell-based, Chinese hamster; conditions: highest dose (30 μM)
[5] = system: RORγ mRNA expression in EL4 cells; assay: RORγ mRNA expression in PMA/ionomycin-stimulated EL4 cells; format: cell-based, mouse; conditions: 6 h
[6] = PMA/ionomycin-stimulated EL4 cells, 10 μM
[7] = PMA/ionomycin-stimulated EL4 cells

Structure (SMILES) | ROR activity (RORα) (mouse RORα) | ROR activity (RORγ) (mouse RORγ) | IL-17A mRNA expression, real-time PCR [1, 6] | IL-17 gene expression, dose dependence [1] | RORα inverse agonistic activity (in words) (mouse RORα) | RIC20 (20% relative inhibitory concentration), RORα assay (mouse RORα) [µM] | RIC20 (20% relative inhibitory concentration), RORγ assay (mouse RORγ) [µM] | further results
CC(C)(C)C(=O)C(Oc1ccc(Cl)cc1)n1cncn1 (stereo not drawn) [triadimefon] | inactive | inactive | – | – | – | – | – | –
CC(C)(C)C(O)C(Oc1ccc(-c2ccccc2)cc1)n1cncn1 (stereo not drawn) [bitertanol] | inactive | inactive | – | – | – | – | – | –
CCCN(CCOc1c(Cl)cc(Cl)cc1Cl)C(=O)n1ccnc1 [prochloraz] | inactive | inactive | – | – | – | – | – | –
CCCCC(O)(Cn1cncn1)c1ccc(Cl)cc1Cl (stereo not drawn) [Hexaconazole] | – | – | significantly inhibited | inhibit IL-17 gene expression in a dose-dependent manner | weak RORα inverse agonists | 21 | 3.2 | –
FC(F)C(F)(F)OCC(Cn1cncn1)c1ccc(Cl)cc1Cl (stereo not drawn) [Tetraconazole] | – | – | – | inhibit IL-17 gene expression in a dose-dependent manner | did not show almost any inverse agonistic activity | > 30 | 15 | IL-17 mRNA expression, real-time PCR [1, 7]: significantly suppressed IL-17 mRNAs
C=CCOC(Cn1ccnc1)c1ccc(Cl)cc1Cl (stereo not drawn) [Imazalil] | – | – | – | inhibit IL-17 gene expression in a dose-dependent manner | did not show almost any inverse agonistic activity | > 30 | 29 | IL-17 mRNA expression, real-time PCR [1, 7]: significantly suppressed IL-17 mRNAs
O=S(=O)(c1ccccc1)N(CC(F)(F)F)c1ccc(C(O)(C(F)(F)F)C(F)(F)F)cc1 [T0901317, N-(2,2,2-trifluoroethyl)-N-[4-(2,2,2-trifluoro-1-hydroxy-1-trifluoromethyl-ethyl)-phenyl]-benzene sulfonamide, reference compound] | – | – | – | – | weak RORα inverse agonists | – | – | IL-17A mRNA expression in EL4/shNC cells [2]: showed inhibitory effects on IL-17A mRNA expression; IL-17A mRNA expression, qualitative RT-PCR ([1]; PMA/ionomycin-stimulated EL4 cells, 0.1, 1, 10 μM, Fig. 4A): inhibited IL-17A mRNA expression in a dose-dependent manner; IL-17A mRNA expression, real-time PCR ([1]; PMA/ionomycin-stimulated EL4 cells, 0.1, 1, and 10 μM): significantly inhibited IL-17A mRNA expression; IL-17A gene expression in non-stimulated EL4 cells ([1]; no PMA/ionomycin stimulation, qualitative RT-PCR): neither T0901317 nor the vehicle induced the expression of IL-17A gene; RORα agonistic activity (mouse RORα; CHO cell-based reporter gene assay): didn’t show any RORα/γ agonistic activity; IL-17 mRNA expression in EL4/shRorac cells [3]: also suppressed IL-17 mRNA expression; pKi (RORα): […]; RORα mRNA expression [4]: did not affect; cytotoxic effects based on β-galactosidase activity (CHO-K1 cells): except for the highest dose (30 μM); RORγ mRNA expression [5]: did not affect
CCCOC/C(=N\c1ccc(Cl)cc1C(F)(F)F)n1ccnc1 [Triflumizole] | – | – | significantly inhibited | inhibit IL-17 gene expression in a dose-dependent manner | weak RORα inverse agonists | – | – | –
CCCC1COC(Cn2cncn2)(c2ccc(Cl)cc2Cl)O1 (stereo not drawn) [propiconazole] | inactive | inactive | – | – | – | – | – | –
Clc1ccc(CSC(Cn2cncn2)=Nc2ccc(Cl)cc2Cl)cc1 [Imibenconazole] | – | – | strongly suppressed IL-17A mRNA expression | inhibit IL-17 gene expression in a dose-dependent manner | weak RORα inverse agonists | 10 | 3.3 | IL-17A mRNA expression in EL4/shNC cells [2]: showed inhibitory effects on IL-17A mRNA expression; IL-17 mRNA expression in EL4/shRorac cells [3]: also suppressed IL-17 mRNA expression; cytotoxic effects based on β-galactosidase activity (CHO-K1 cells): except for the highest dose (30 μM)
